MT1-MMP act inh: blocks activation of human MT1-MMP. HT1080 RFP-PRO-GFP cells, GFP/RFP ratio fluorescence, overnight; percent of plate control window, DMSO zero. GFP/RFP ratio change, % at 20 µM. hit rate 0.061% among 360,000;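 active = GFP/RFP ratio change of at least 30% with cell ATP level not reduced by more than half and red fluorescence within 50% of control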
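Test system: HT1080 RFP-PRO-GFP cells; Benchmarks: DMSO and RFP-L50D-GFP cell wells; Timing: cells overnight before dosing, compound overnight, 37 °C, 5% CO2; Compound: one 20 µM compound dose with 1% DMSO; Read-out: GFP/RFP fluorescence ratio.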
PABP polyA inh: PABP-poly(A) binding inhibition. hit rate 1% among 290,000. P11940. PABP-poly(A) RNA binding, fluorescence polarization. calls only at 35 µM;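 note: calls also rest on retests at 20 µM and on dose response follow-up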
SKN-1 inh: C. elegans SKN-1 inhibition | inhibition, % at 21.8 µM | hit rate 0.49% among 360,000 | C. elegans VP596 Pgst-4::GFP/RFP ratio, acrylamide-induced, 24 h;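 active = interference check ratio from 0.5 to 1.5 plus GFP to RFP signal ratio inhibition reaching or exceeding a fixed threshold, cut at about 30% in these data, passing the limit was not always enough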
PABP1 MLLE inh: blocks PAM2 peptide binding to the PABP1 MLLE domain | GST-MLLE / FITC-PAM2 fluorescence polarization | hit rate 0.36% among 360,000 | AID 588489 | P11940 | inhibition, % at 20 µM; in the data active = inhibition above about 35%, passing the limit was not always enough
eIF4H inh: inhibitors of RNA binding by human eIF4H | AID 2012 | hit rate 0.94% among 290,000 | inhibition, % at 35 µM | eIF4H fluorescence polarization binding assay;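 note: calls also rest on retests at 20 µM and on dose response follow-up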
Large screens that a line does not name were inactive. An excerpt weighted towards active compounds, which were near 1.8% of everything screened. Unless noted, the rule behind the calls is not given here.

Cc1ccc2c(c1)-c1c(ssc1=S)C(C)(C)N2C(=O)CSC1=NCCS1	none
CN(C)CCCNc1nc2cc(-c3ccc(F)cc3)sc2c(=O)n1C	none (no result: PABP polyA inh, eIF4H inh)
O=C(NC1CC1)C1CCN(C2CCN(C(=O)Cc3ccc(F)cc3)CC2)CC1	none
Cc1cc(C(=O)CSc2nnc(N)s2)c(C)n1Cc1ccco1	none
Clc1cccc(C2Nc3cccc4cccc(c34)N2)c1	PABP polyA inh active, eIF4H inh 52.7
O=[N+]([O-])c1ccc(CS(=O)(=O)c2ncn[nH]2)cc1	none
Cc1ccc(C)c(Nc2ncccc2C(=O)NCc2cccs2)c1	PABP polyA inh active, eIF4H inh inconclusive
Nc1ncc(-c2ccc(-c3ccccc3)cc2F)cc1-c1ccccc1F	SKN-1 inh 40.4 (no result: PABP polyA inh, eIF4H inh)
O=C(COC(=O)c1ccc2ccccc2c1)NCc1ccccc1	none (no result: PABP polyA inh, eIF4H inh)
CCCC(=O)NC1=C(Cl)C(=O)c2ccccc2C1=O	PABP1 MLLE inh 42 (no result: PABP polyA inh, eIF4H inh)
COC(=O)/C=C1\OCc2ccccc21	none (no result: PABP polyA inh, PABP1 MLLE inh, eIF4H inh)
CCCc1cc(C(=O)OCC(=O)NCCc2ccccc2)sc1C	none (no result: PABP polyA inh, eIF4H inh)
Cc1ccc(SCC(=O)Nc2ccc(-c3nnc(-c4ccco4)o3)cc2)cc1	PABP polyA inh active, eIF4H inh 58.0
CC(C)C[C@H]1CNC(=S)N1C[C@H]1CCCN1C[C@H](Cc1ccc(O)cc1)N1C[C@H](CC(C)C)N(CCc2ccccc2)C1=S	none (no result: PABP polyA inh, eIF4H inh)
COCCN1C(=O)COc2ccccc2C1C(=O)NC(C)(C)C (stereo unspecified)	none (no result: PABP polyA inh, PABP1 MLLE inh, eIF4H inh)
Cc1ccc(NC(=O)c2cc(-c3ccco3)on2)cc1C	SKN-1 inh 36
COc1cccc(-c2noc(-c3cccs3)n2)c1	SKN-1 inh 91
COc1ccc(NC(=S)Nc2cccc3cnccc23)cc1	PABP polyA inh active
Cc1cc(=O)n2[nH]c(-c3ccc(F)cc3)cc2n1	none
O=C(CCn1c(=S)oc2ccccc21)Nc1ccc(F)cc1	PABP polyA inh active, eIF4H inh 8.9
COc1ccc(NC(=O)c2ccc(-n3cncn3)c([N+](=O)[O-])c2)cc1	PABP polyA inh active
CCCCN1C(=O)C(CC(=O)NCCCCc2ccccc2)CC(C(=O)N2CCCCCC2)=C1C (stereo unspecified)	none (no result: PABP polyA inh, PABP1 MLLE inh, eIF4H inh)
CCOc1ccc(N(CC(=O)NC2CCCCC2)S(=O)(=O)c2ccccc2)cc1	none
Cc1cc(C)c(C(=O)CC(=O)c2cccnc2)c(C)c1	none (no result: PABP polyA inh, eIF4H inh)
Oc1ccc(NC(=S)N=Nc2c(O)[nH]c3ccccc23)cc1	PABP1 MLLE inh 52
CC(=C\c1ccco1)/C=C1/SC(=S)N(CC(=O)O)C1=O	PABP polyA inh active, eIF4H inh 87.0
COc1ccc(/C=N/c2c(-c3ccco3)nc3ccccn23)cc1OC	PABP polyA inh inconclusive, PABP1 MLLE inh 47, eIF4H inh inconclusive
Cc1ccc(C(=O)N/C(=C/c2ccco2)C(=O)N2CCCCC2)cc1	none
Cc1cc(C)n(CC(C)(O)c2ccccc2)n1 (stereo unspecified)	none (no result: PABP polyA inh, eIF4H inh)
O=C(C1CCCCC1)N1C[C@H](O)[C@@H](n2cc(C3CC3)nn2)C[C@@H]1c1ccccc1	none (no result: PABP polyA inh, eIF4H inh)
CC1=C(C(=O)OCC2CCCO2)C(c2ccccc2OC(C)C)C2=C(CC(c3ccco3)CC2=O)N1 (stereo unspecified)	SKN-1 inh 40
Cc1cccc(C)c1NC(=O)CN1CCc2ccccc2C1	none (no result: PABP polyA inh, eIF4H inh)
CC(C)(C)c1ccc(C(=O)N2CCC2(C)C(=O)NCc2cccc3ccccc23)cc1 (stereo unspecified)	none (no result: PABP polyA inh, eIF4H inh)
CN1/C(=C\C(=O)c2cccc([N+](=O)[O-])c2)Sc2ccccc21	PABP1 MLLE inh 39.0
COC(=O)c1ccccc1COc1cccn2c(N(C)Cc3cccs3)c(C)nc12	none (no result: PABP polyA inh, eIF4H inh)
O=C(N/C(=C/c1ccco1)C(=O)N1CCCCCC1)c1cccs1	PABP polyA inh active
COc1cccc(NC(=O)/C=C/c2ccc(S(=O)(=O)N3CCOCC3)cc2)c1	none (no result: PABP polyA inh, eIF4H inh)
CCOc1cc(C2C3=C(CCCC3=O)N(CC(=O)O)C3=C2C(=O)CCC3)ccc1OC	PABP1 MLLE inh 60.1
CC1CCCCN1Cc1c(O)ccc2c(=O)c(-c3nc4ccccc4s3)c(N)oc12 (stereo unspecified)	SKN-1 inh 81
CN1C=CC(=O)[C@@H](O)[C@H]1c1ccccc1Br	none (no result: PABP polyA inh, eIF4H inh)
O=C(Nc1nc(-c2ccc(Cl)s2)cs1)c1ccccc1	SKN-1 inh 49.2
Cc1c(C#N)c(O)[nH]c(=O)c1N=Nc1ccc(S(N)(=O)=O)cc1	SKN-1 inh 38.0
O=[N+]([O-])c1ccccc1C1Nc2cccc3cccc(c23)N1	none
CCC(C)(C)n1nnnc1C(C(C)C)N(Cc1ccco1)Cc1cc2cc3c(cc2[nH]c1=O)OCO3 (stereo unspecified)	PABP polyA inh active
NS(=O)(=O)c1ccc(NC(=O)CSc2ccccn2)cc1	none
COc1cc2c(cc1OC)C(c1ccccc1O)N(C1CC(=O)N(c3ccccc3)C1=O)CC2 (stereo unspecified)	PABP1 MLLE inh 39.6
O=C(O)C/C(=C\c1cc(Cl)c2c(c1)OCO2)c1nc2ccccc2s1	eIF4H inh 94.0
CC(=O)Nc1ccc2ccc3cccc4ccc1c2c34	eIF4H inh 60
COc1ccc(-n2nc3c(N)n[nH]c3cc2=O)cc1	none
Cc1oc(C)c2c(=O)ccc3c(c12)OC(N)=C(C#N)C3c1ccccc1Cl (stereo unspecified)	PABP polyA inh inconclusive, eIF4H inh inconclusive
N#C/C(=N\Nc1cccc2ccccc12)c1nnc2n1CCCCC2	PABP polyA inh active, eIF4H inh 86
Fc1ccccc1-c1csc(-c2cccnc2)n1	none (no result: MT1-MMP act inh)
CSc1ccc(C2C(C#N)=C(N)Oc3c2ccc(=O)c2c(C)oc(C)c32)cc1 (stereo unspecified)	PABP polyA inh active, eIF4H inh 52
CN1c2ccccc2N(C)C1(C)c1ccccc1	PABP polyA inh active, eIF4H inh 67
O=C(N/N=C/c1ccc(Cl)cc1)Nc1ccccc1	SKN-1 inh 41
O=C1/C(=C\c2ccc(C(F)(F)F)cc2)CSc2sccc21	SKN-1 inh 36.5
O=C(c1ccco1)N1CCN(C(=O)c2cc(-c3ccccc3)nc3ccccc23)CC1	none
O=[N+]([O-])c1ccc(Cl)c(C2Nc3cccc4cccc(c34)N2)c1	PABP polyA inh active, eIF4H inh 97.2
C=CCOc1ccccc1CN(CCc1ccccc1)C(=O)c1cccc(S(C)(=O)=O)c1	none
